Source: ChEMBL document CHEMBL1138767, “Macrocyclic inhibitors for peptide deformylase: a structure-activity relationship study of the ring size” (J Med Chem, 2004)
pKi: −log10 of the molar value. Converted amounts (≈) assume the structure as drawn.

Experiments:
[1] = target: 72 kDa type IV collagenase (Homo sapiens) (UniProt P08253); test: Inhibition of MMP-2 (matrix metalloprotease) at 1 uM
Summary of the method: (§1)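 Human MMP-1, -2, -3 or -9 (0.10 µg, added last to start the reaction) in 100 mM Tris, 100 mM NaCl, 10 mM CaCl2, 0.04% Brij-35. Contained 15 µM fluorogenic peptide substrate (Mca-P-K-G-Dpa-A-R-NH2 for MMP-1/-2) and inhibitor at 0, 1 or 10 µM. Remaining activity monitored continuously by fluorescence, excitation 320 nm, emission 405 nm.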

Bacillus subtilis = test: The compound was tested in vitro for antibacterial activity against Bacillus subtilis
[2] = target: Stromelysin-1 (Homo sapiens) (UniProt P08254); test: Inhibition of MMP-3 (matrix metalloprotease) at 10 uM; summary of the method: as §1
Sequence of Stromelysin-1 (Homo sapiens) (P08254 100-477 limits assumed): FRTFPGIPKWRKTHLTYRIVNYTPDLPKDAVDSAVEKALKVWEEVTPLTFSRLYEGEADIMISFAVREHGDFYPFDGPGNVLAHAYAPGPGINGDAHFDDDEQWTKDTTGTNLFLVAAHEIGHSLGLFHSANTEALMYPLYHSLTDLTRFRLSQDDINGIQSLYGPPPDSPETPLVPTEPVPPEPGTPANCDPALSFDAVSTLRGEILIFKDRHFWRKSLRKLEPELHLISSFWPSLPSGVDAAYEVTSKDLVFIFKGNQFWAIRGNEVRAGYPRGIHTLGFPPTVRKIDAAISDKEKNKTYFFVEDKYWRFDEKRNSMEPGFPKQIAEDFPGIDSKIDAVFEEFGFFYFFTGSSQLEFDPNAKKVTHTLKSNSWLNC

Peptide deformylase [3] = target: T1, Peptide deformylase (Escherichia coli, UniProt Q9JN24); test: Inhibitory effect against Escherichia coli peptide deformylase (PDF) by AAP assay; settings: for pKi: read-out: Ki
T1 sequence (Q9JN24 whole entry): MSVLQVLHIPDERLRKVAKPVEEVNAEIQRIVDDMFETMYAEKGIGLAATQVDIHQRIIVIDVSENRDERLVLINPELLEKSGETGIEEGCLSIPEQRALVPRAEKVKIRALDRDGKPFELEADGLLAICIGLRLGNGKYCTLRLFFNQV
Summary of the method: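 E. coli PDF (Co(II) cofactor) 8 nM preincubated with 0–300 nM inhibitor 2 h on ice in 50 mM Hepes pH 7.0, 150 mM NaCl, 100 μM BSA. Reaction started at room temperature with 80 μM f-ML-pNA for 10 min, heat-quenched at 95 °C, then coupled with AAP. A405 measured, no-PDF background subtracted, conversion <20%. K_I* from Michaelis–Menten fit.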

Enterococcus faecalis = test: The compound was tested in vitro for antibacterial activity against Enterococcus faecalis(ATCC 29212); format: functional
Summary of the method: (§2)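 Broth microdilution per NCCLS M7-A5 in cation-adjusted Mueller–Hinton broth; 5% lysed horse blood added for streptococci, Haemophilus Test Medium for Haemophilus. Inoculum ~5 × 10^5 CFU/mL from 16–20 h plate cultures. Twofold dilutions, final 0.03–32 µg/mL. Incubated 16–20 h at 35–37 °C (Haemophilus and Streptococcus: 24 h, 5% CO2). MIC is the lowest concentration with no visible growth, read visually.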

[4] = target: Matrix metalloproteinase-9 (Homo sapiens) (UniProt P14780); test: Inhibition of MMP-9 (matrix metalloprotease) at 10 uM; summary of the method: as §1
Sequence of Matrix metalloproteinase-9 (Homo sapiens) (P14780 whole entry): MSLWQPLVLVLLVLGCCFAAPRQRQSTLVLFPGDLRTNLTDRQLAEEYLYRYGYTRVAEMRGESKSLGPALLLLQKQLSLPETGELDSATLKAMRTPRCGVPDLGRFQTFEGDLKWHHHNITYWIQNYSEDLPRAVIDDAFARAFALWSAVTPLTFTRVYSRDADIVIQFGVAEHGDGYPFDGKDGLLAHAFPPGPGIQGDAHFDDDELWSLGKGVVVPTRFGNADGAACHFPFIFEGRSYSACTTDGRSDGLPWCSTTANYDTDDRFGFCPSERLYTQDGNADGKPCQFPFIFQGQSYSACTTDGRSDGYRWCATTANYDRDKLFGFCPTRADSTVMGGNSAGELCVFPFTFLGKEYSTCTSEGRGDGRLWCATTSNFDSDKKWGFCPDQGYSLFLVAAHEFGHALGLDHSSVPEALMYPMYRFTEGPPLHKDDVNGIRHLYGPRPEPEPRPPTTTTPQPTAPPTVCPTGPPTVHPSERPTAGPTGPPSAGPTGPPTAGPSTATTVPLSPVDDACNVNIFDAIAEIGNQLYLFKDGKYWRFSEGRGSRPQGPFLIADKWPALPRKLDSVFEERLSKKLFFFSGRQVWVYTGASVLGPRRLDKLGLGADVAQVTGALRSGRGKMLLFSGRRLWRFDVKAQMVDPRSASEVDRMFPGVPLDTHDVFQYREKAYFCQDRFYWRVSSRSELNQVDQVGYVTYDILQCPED

[5] = target: Stromelysin-1 (Homo sapiens) (UniProt P08254); test: Inhibition of MMP-3 (matrix metalloprotease) at 1 uM; summary of the method: as §1
[6] = target: T2, Peptide deformylase (Escherichia coli) (UniProt Q9JN24); test: Inhibition constant against Escherichia coli Peptide deformylase (PDF)
T2 sequence (whole entry): T1 sequence (Q9JN24 whole entry)

[7] = target: 72 kDa type IV collagenase (Homo sapiens) (UniProt P08253); test: Inhibition of MMP-2 (matrix metalloprotease) at 10 uM; summary of the method: as §1
[8] = target: Matrix metalloproteinase-9 (Homo sapiens) (UniProt P14780); test: Inhibition of MMP-9 (matrix metalloprotease) at 1 uM; summary of the method: as §1
Streptococcus pneumoniae [9] = test: The compound was tested in vitro for antibacterial activity against Streptococcus pneumoniae (ATCC 6301); format: functional; summary of the method: as §2
Streptococcus pneumoniae [10] = test: The compound was tested in vitro for antibacterial activity against Streptococcus pneumoniae (ATCC 6303); format: functional; summary of the method: as §2
[11] = target: T3, Interstitial collagenase (Homo sapiens) (UniProt P03956); test: Inhibition of MMP-1 (matrix metalloprotease) at 1 uM; summary of the method: as §1
T3 sequence (whole entry): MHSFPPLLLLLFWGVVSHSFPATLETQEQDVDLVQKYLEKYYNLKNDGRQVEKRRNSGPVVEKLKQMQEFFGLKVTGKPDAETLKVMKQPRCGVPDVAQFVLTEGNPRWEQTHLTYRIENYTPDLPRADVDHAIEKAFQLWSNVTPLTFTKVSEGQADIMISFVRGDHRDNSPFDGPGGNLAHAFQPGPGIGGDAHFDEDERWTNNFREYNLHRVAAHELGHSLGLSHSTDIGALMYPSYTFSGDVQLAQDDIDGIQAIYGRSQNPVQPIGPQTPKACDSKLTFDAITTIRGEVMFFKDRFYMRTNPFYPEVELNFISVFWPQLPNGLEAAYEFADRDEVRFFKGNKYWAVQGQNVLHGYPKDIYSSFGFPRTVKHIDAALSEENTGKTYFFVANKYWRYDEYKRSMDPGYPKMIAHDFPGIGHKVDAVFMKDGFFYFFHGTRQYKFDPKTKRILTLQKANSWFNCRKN

Haemophilus influenzae = test: The compound was tested in vitro for antibacterial activity against Haemophilus influenzae (ATCC 31517); format: functional; summary of the method: as §2
Moraxella catarrhalis = test: The compound was tested in vitro for antibacterial activity against Moraxella catarrhalis (ATCC 37054); format: functional; summary of the method: as §2
Staphylococcus aureus = test: The compound was tested in vitro for antibacterial activity against Staphylococcus aureus (ATCC 29213); format: functional; summary of the method: as §2
[12] = target: T3, Interstitial collagenase (Homo sapiens); test: Inhibition of MMP-1 (matrix metalloprotease) at 10 uM; summary of the method: as §1
[13] = target: T2, Peptide deformylase (Escherichia coli); test: The inhibition constant was measured against Escherichia coli PDF (Peptide deformylase) by diluting a preformed EI* complex into a assay buffer containing f-Met-Lys-AMC and DPPI
Summary of the method: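 E. coli PDF (Co(II) form) at 40–160 nM and inhibitor at 80–200 nM, preincubated 2 h on ice in 50 mM Hepes pH 7.0, 10 mM NaCl, 5 mM DTT with 100 µM BSA. Then diluted 10-fold into the same buffer with 270 µM f-Met-Lys-AMC and 0.1 U DPPI. Recovery of activity followed continuously at 360 nm; k6 taken from progress curves.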

Escherichia coli = test: The compound was tested in vitro for antibacterial activity against Escherichia coli; format: functional; summary of the method: as §2
Streptococcus pneumoniae [14] = test: The compound was tested in vitro for antibacterial activity against Streptococcus pneumoniae (ATCC 49619); format: functional; summary of the method: as §2
Peptide deformylase [15] = target: T1, Peptide deformylase; test: Inhibitory effect against Escherichia coli peptide deformylase (PDF) by DPPI assay
Summary of the method: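 E. coli PDF (Co(II) cofactor) assayed continuously at room temperature in 50 mM Hepes, 10 mM NaCl, 5 mM DTT, pH 7.0. Read at 360 nm, initial rates from <30 s, no-PDF background subtracted. K_I from Michaelis–Menten fit.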

Sequence of 72 kDa type IV collagenase (Homo sapiens) (P08253 110-660 limits assumed): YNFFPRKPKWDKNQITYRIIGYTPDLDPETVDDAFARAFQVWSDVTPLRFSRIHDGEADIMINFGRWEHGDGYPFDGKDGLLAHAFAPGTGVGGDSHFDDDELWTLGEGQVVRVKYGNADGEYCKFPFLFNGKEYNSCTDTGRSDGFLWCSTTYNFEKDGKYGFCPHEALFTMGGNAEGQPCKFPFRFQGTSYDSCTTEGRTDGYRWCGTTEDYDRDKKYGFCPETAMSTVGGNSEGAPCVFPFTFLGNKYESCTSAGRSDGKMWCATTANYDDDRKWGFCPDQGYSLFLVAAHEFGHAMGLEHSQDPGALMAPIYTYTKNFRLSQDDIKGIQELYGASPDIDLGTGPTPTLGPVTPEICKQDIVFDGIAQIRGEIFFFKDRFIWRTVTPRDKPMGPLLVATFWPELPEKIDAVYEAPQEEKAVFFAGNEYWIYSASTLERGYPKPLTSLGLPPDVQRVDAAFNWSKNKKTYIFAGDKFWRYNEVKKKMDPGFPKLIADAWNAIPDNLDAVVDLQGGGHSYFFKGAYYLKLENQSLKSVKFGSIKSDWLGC

Row | SMILES | inhibition [1] | MIC90 (Bacillus subtilis) | inhibition [2] | pKi (Peptide deformylase [3]) | inhibition [4] | inhibition [5] | K5 [6] | inhibition [7] | inhibition [8] | inhibition [11] | inhibition [12] | K6 [13] | MIC90 (Escherichia coli) | pKi (Peptide deformylase [15]) | further results
1 | NCCCC[C@@H]1NC(=O)[C@@H](CN(O)C=O)CCCCCCCCCCCCCCNC1=O | 6% | > 32 µg/mL | 6% | 7.44 | 5% | 0% | 0.11 min⁻¹ | 15% | 4% | 1% | 7% | 0.018 min⁻¹ | > 32 µg/mL | – | MIC90 (Enterococcus faecalis): 32 µg/mL (≈ 70.4 µM); MIC90 (Streptococcus pneumoniae [9]): > 32 µg/mL; MIC90 (Streptococcus pneumoniae [10]): > 32 µg/mL; MIC90 (Haemophilus influenzae): 32 µg/mL (≈ 70.4 µM); MIC90 (Moraxella catarrhalis): 1 µg/mL (≈ 2.2 µM); MIC90 (Staphylococcus aureus): 32 µg/mL (≈ 70.4 µM); MIC90 (Streptococcus pneumoniae [14]): > 32 µg/mL
2 | CC(C)(C)[C@@H]1NC(=O)[C@@H](CN(O)C=O)CCCCCCCCCNC1=O | 4% | 0.7 µg/mL (≈ 1.89 µM) | 9% | 9.48 | 9% | 3% | 1.2 min⁻¹ | 8% | 5% | 7% | 14% | 0.0038 min⁻¹ | – | 6.96 | MIC90 (Enterococcus faecalis): > 32 µg/mL; MIC90 (Streptococcus pneumoniae [9]): 4 µg/mL (≈ 10.8 µM); MIC90 (Streptococcus pneumoniae [10]): 2 µg/mL (≈ 5.41 µM); MIC90 (Haemophilus influenzae): 0.5 µg/mL (≈ 1.35 µM); MIC90 (Moraxella catarrhalis): 0.62 µg/mL (≈ 1.68 µM); MIC90 (Staphylococcus aureus): 16 µg/mL (≈ 43.3 µM); MIC90 (Streptococcus pneumoniae [14]): 4 µg/mL (≈ 10.8 µM)
3 | CCCCCCNC(=O)[C@H](CCCCN)NC(=O)[C@H](CCCCC)CN(O)C=O | 73% | – | 99% | – | 94% | 81% | No Slow-Binding Behaviour | 98% | 61% | 50% | 100% | No Slow-Binding Behaviour | – | – | Ki (Peptide deformylase [3]): No Slow-Binding Behaviour
4 | CC(C)(C)[C@@H]1NC(=O)[C@@H](CN(O)C=O)CCCCCCCCCCCNC1=O | – | 0.08 µg/mL (≈ 0.201 µM) | – | 9.66 | – | – | 0.5 min⁻¹ | – | – | – | – | 0.0015 min⁻¹ | > 24 µg/mL | 7.11 | –
5 | CCCC[C@H](CN(O)C=O)C(=O)N[C@@H](CCCCN)C(=O)Nc1ccccc1 | 34% | – | 73% | – | 89% | 68% | No Slow-Binding Behaviour | 55% | 54% | 50% | 97% | No Slow-Binding Behaviour | – | 7.64 | Ki (Peptide deformylase [3]): No Slow-Binding Behaviour
6 | CC(C)(C)[C@@H]1NC(=O)[C@@H](CN(O)C=O)CCCCCCCCNC1=O | 10% | 1.4 µg/mL (≈ 3.94 µM) | 20% | 7.86 | 11% | 3% | 0.02 min⁻¹ | 15% | 8% | 0% | 1% | 0.0061 min⁻¹ | > 24 µg/mL | 7.20 | –
7 | CC(C)(C)[C@@H]1NC(=O)[C@@H](CN(O)C=O)CCCCCCCCCCNC1=O | – | 0.2 µg/mL (≈ 0.521 µM) | – | 9.64 | – | – | 1.6 min⁻¹ | – | – | – | – | 0.0037 min⁻¹ | > 12 µg/mL | 7.02 | –
8 | CC(=O)NCCCC[C@@H]1NC(=O)[C@@H](CN(O)C=O)CCCCCCCCCNC1=O | 17% | – | 8% | 7.92 | 8% | 0% | 0.28 min⁻¹ | 20% | 8% | 3% | 13% | 0.0048 min⁻¹ | – | 6.15 | –
9 | CCCC[C@H](CN(O)C=O)C(=O)N[C@H](C(=O)N(C)C)C(C)(C)C | – | – | – | – | – | – | No Slow-Binding Behaviour | – | – | – | – | No Slow-Binding Behaviour | – | 7.96 | Ki (Peptide deformylase [3]): No Slow-Binding Behaviour
10 | NCCCC[C@@H]1NC(=O)[C@@H](CN(O)C=O)CCCCCCCCCNC1=O | – | ~8 µg/mL (≈ 20.8 µM) | – | 8.52 | – | – | 0.12 min⁻¹ | – | – | – | – | 0.0042 min⁻¹ | 4 µg/mL (≈ 10.4 µM) | 7.04 | –
11 | CC(C)(C)[C@@H]1NC(=O)[C@@H](CN(O)C=O)CCCCCCCCCCCCCCNC1=O | 0% | ~16 µg/mL (≈ 36.4 µM) | 4% | 7.60 | 6% | 3% | 1 min⁻¹ | 0% | 4% | 7% | 8% | 0.01 min⁻¹ | > 24 µg/mL | – | MIC90 (Enterococcus faecalis): > 32 µg/mL; MIC90 (Streptococcus pneumoniae [9]): 8 µg/mL (≈ 18.2 µM); MIC90 (Streptococcus pneumoniae [10]): 4 µg/mL (≈ 9.1 µM); MIC90 (Haemophilus influenzae): > 32 µg/mL; MIC90 (Moraxella catarrhalis): < 0.03 µg/mL; MIC90 (Staphylococcus aureus): > 32 µg/mL; MIC90 (Streptococcus pneumoniae [14]): 8 µg/mL (≈ 18.2 µM)
